# According to ChEMBL document CHEMBL4354812, “N-Benzyl/Aryl Substituted Tryptanthrin as Dual Inhibitors of Indoleamine 2,3-Dioxygenase and Tryptophan 2,3-Dioxygenase” (J Med Chem, 2019):
# Activity calls are given as the source filed them. The calls are words filed in the database; no cut-off is given here.
# Assays:
# [1] = molecular target: T1, Tryptophan 2,3-dioxygenase (Homo sapiens, UniProt P48775); experiment: Inhibition of human TDO transfected in HEK293 cells assessed as reduction in kynurenine production using L-tryptophan as substrate incubated for 12 hrs; format: cell-based
# Summary of the method: (§1)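 U87 MG cells (hIDO2) or HEK293 cells (hTDO) were transiently transfected at 80% confluence, with empty vector as control. After 18 h, cells were seeded 2.5 × 10⁴/well in medium with 200 μM L-Trp. Compound serial dilutions were added after a further 6 h (IDO2) or 12 h (TDO). Reactions were stopped 24 h (IDO2) or 8 h (TDO) later with TCA, heated 65 °C 15 min, and Kyn read with DMAB at 492 nm. IC50 by nonlinear regression.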
# Target sequence in this assay (P48775 whole entry): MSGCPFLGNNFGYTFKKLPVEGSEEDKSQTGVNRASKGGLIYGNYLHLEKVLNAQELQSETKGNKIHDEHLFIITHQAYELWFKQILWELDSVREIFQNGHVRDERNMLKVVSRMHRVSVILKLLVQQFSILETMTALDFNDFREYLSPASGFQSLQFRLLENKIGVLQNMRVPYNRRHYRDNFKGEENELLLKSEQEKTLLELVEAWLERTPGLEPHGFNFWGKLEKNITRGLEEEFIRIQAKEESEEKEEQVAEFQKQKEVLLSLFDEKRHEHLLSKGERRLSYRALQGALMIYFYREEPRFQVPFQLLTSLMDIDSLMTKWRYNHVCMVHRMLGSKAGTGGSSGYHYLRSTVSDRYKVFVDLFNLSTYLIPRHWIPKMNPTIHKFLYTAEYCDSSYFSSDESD
# [2] = molecular target: T1, Tryptophan 2,3-dioxygenase; experiment: Uncompetitive inhibition of recombinant human TDO expressed in Escherichia coli BL21 (DE3) assessed as assessed as inhibition constant using varying concentration of L-tryptophan as substrate by Dixon plot analysis
# Summary of the method: (§2)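 Enzymatic assays of the kynurenine-forming reaction were run with varying L-Trp. Ki was derived by plotting [S]/V against inhibitor concentration [I], with inhibition type assigned from the graphical pattern.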
# Target sequence in this assay (P48775 whole entry): as above
# [3] = molecular target: T1, Tryptophan 2,3-dioxygenase; experiment: Mixed uncompetitive inhibition of recombinant human TDO expressed in Escherichia coli BL21 (DE3) assessed as inhibition constant using varying concentration of L-tryptophan as substrate by Dixon plot analysis; summary of the method: as §2
# Target sequence in this assay (P48775 whole entry): as above
# [4] = molecular target: T2, Indoleamine 2,3-dioxygenase 1 (Homo sapiens, UniProt P14902); experiment: Inhibition of IDO1 in IFN-gamma stimulated human HeLa cells assessed as reduction in kynurenine production incubated for 18 hrs; format: cell-based
# Summary of the method: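 HeLa cells were seeded 25 000/well overnight, then exposed to inhibitor dilutions with 100 ng/mL human IFN-γ (final) for 18 h at 37 °C. Medium was treated with TCA at 50 °C for 30 min to hydrolyze NFK to Kyn. Kyn was read with 2% DMAB at 492 nm. IC50 by nonlinear regression.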
# Target sequence in this assay (P14902 whole entry): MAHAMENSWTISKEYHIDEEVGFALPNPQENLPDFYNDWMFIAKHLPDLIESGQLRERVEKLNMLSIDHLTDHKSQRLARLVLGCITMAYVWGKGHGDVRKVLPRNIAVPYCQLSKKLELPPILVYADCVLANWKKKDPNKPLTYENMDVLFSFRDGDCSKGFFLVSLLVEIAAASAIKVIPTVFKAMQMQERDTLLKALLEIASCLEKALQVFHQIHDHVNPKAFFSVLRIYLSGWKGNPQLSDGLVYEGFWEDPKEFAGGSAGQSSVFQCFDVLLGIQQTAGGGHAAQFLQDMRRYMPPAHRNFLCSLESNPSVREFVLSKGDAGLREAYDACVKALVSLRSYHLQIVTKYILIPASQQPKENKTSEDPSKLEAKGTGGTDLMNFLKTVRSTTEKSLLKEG
# [5] = molecular target: T3, Indoleamine 2,3-dioxygenase 2 (Homo sapiens, UniProt Q6ZQW0); experiment: Uncompetitive inhibition of C-terminal His6-tagged human IDO2 (14 to 420 residues) expressed in Escherichia coli BL21 (DE3) assessed as inhibition constant using varying concentration of L-tryptophan as substrate by Dixon plot analysis; summary of the method: as §2
# T3 sequence (Q6ZQW0 whole entry): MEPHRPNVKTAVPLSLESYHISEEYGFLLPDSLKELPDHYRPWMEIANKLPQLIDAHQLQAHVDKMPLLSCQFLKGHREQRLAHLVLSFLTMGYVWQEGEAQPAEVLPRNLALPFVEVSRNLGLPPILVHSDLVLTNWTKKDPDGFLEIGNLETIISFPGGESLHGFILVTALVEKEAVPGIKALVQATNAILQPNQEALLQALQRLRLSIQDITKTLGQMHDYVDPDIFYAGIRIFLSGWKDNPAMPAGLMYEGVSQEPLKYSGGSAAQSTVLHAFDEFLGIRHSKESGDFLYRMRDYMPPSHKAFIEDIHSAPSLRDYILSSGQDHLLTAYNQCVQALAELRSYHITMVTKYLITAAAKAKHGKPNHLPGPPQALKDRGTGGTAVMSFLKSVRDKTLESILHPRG
# [6] = molecular target: T3, Indoleamine 2,3-dioxygenase 2; experiment: Inhibition of human IDO2 transfected in human U87MG cells assessed as reduction in kynurenine production using L-tryptophan as substrate incubated with for 6 hrs; format: cell-based; summary of the method: as §1
# [7] = molecular target: T3, Indoleamine 2,3-dioxygenase 2; experiment: Inhibition of C-terminal His6-tagged human IDO2 (14 to 420 residues) expressed in Escherichia coli BL21 (DE3) assessed as reduction in conversion of L-tryptophan to N-formyl kynurenine using L-tryptophan as substrate after 30 mins by methylene blue dye based microplate reader analysis
# Summary of the method: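 Recombinant enzyme with L-Trp substrate, ascorbic acid 40 mM, methylene blue 20 μM and catalase 200 μg/mL in potassium phosphate buffer. Conditions were pH 7.0 with 400 μM L-Trp for TDO, and pH 7.5 with 30 mM L-Trp for IDO2. Reaction ran 30 min at 37 °C, stopped with TCA, heated 65 °C 15 min. Kyn detected with DMAB at 492 nm. IC50 by nonlinear regression.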
# [8] = molecular target: T2, Indoleamine 2,3-dioxygenase 1; experiment: Uncompetitive inhibition of recombinant human IDO1 expressed in Escherichia coli BL21 cells assessed inhibition constant using varying concentration of L-tryptophan as substrate by Dixon plot analysis; summary of the method: as §2
# Target sequence in this assay (P14902 whole entry): as the sequence (P14902 whole entry) above
# [9] = molecular target: T1, Tryptophan 2,3-dioxygenase; experiment: Inhibition of recombinant human TDO expressed in Escherichia coli BL21 (DE3) assessed as reduction in conversion of L-tryptophan to N-formyl kynurenine using L-tryptophan as substrate after 30 mins by methylene blue assay
# Target sequence in this assay (P48775 whole entry): as the sequence (P48775 whole entry) above
# [10] = tested on: Lewis lung carcinoma cell line; experiment: Antitumor activity against mouse LLC cells implanted in C57BL/6 mouse assessed as reduction in tumor volume at 100 mg/kg, po qd administered for 2 weeks and measured at 2 days interval during compound dosing relative to control; format: functional; set-up: scale not given: the % may be the effect or the level left
# Summary of the method: (§3)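 Tumor cells (LLC, or H22 ascites cells after two intraperitoneal passages in Kunming mice) injected sc into the right forelimb at 2 × 10⁶ per mouse, in female 6–8-week C57BL/6 or Kunming mice. Oral dosing once daily began at 5 mm tumor diameter and continued 2 weeks. Vehicle was 0.5% CMC-Na. Volume was read by caliper every 2 days as long × short²/2. Tumors were weighed at sacrifice. n = 9–10/group.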
# Mus musculus [11] = experiment: In vivo blockade of kynurenine pathway in Kunming mouse implanted with mouse H22 cells assessed as increase in tryptophan level in serum at 100 mg/kg, po qd for 2 weeks by HPLC analysis; format: functional, organism-based
# Summary of the method: (§4)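 H22 tumor-bearing Kunming mice received oral dosing once daily in 0.5% CMC-Na for 2 weeks. Serum Trp and Kyn were measured by HPLC on a C18 column with 15 mM sodium acetate (pH 3.6) containing 4% acetonitrile, UV detection at 280 and 360 nm. Kyn/Trp ratio calculated. n = 9–10/group.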
# [12] = molecular target: T1, Tryptophan 2,3-dioxygenase; experiment: Binding affinity to human TDO assessed as change in spectral signal at 200 uM by CPMG NMR spectrometry analysis
# Target sequence in this assay (P48775 whole entry, looked up): as the sequence (P48775 whole entry) above
# H22 [13] = experiment: Antitumor activity against mouse H22 cells implanted in Kunming mouse assessed as reduction in tumor volume at 100 mg/kg, po qd administered for 2 weeks and measured at 2 days interval during compound dosing relative to control; format: functional; set-up: scale not given: the % may be the effect or the level left
# Summary of the method: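 H22 ascites cells (2 × 10⁶/mouse) passaged twice intraperitoneally in Kunming mice, diluted in saline, then implanted sc into the right forelimb (2 × 10⁶ cells). Therapy began once the tumor reached 5 mm diameter: oral dosing once daily in 0.5% CMC-Na, vehicle controls, for 2 weeks. Calipers every 2 days; volume = long × short²/2. n = 9−10 mice/group.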
# [14] = tested on: Lewis lung carcinoma cell line; experiment: Antitumor activity against mouse LLC cells implanted in C57BL/6 mouse assessed as reduction in tumor weight at 100 mg/kg, po qd administered for 2 weeks and measured post-treatment; format: functional, organism-based; summary of the method: as §3
# Homo sapiens = species: Homo sapiens; experiment: Inhibition of IDO1/TDO in IFNgamma-treated human HeLa cells assessed as T cell proliferation at 1 uM measured after 2 days in presence of IL-2, anti-CD3 and IFN-gamma by CFSE dye based flow cytometry analysis (reference value: 11.7 %); set-up: scale not given: the % may be the effect or the level left
# Summary of the method: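 CFSE-labelled human PBMC lymphocytes (1 × 10⁶/well) were cocultured with HeLa cells (2 × 10⁵/well), a 5:1 ratio, in 150 U/mL IL-2, 100 ng/mL anti-CD3 and 60 ng/mL IFN-γ. Compound was tested at 40 nM, 200 nM, 500 nM or 1 μM. Proliferation was read by flow cytometry after 2 days, three independent experiments.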
# H22 [15] = experiment: Antitumor activity against mouse H22 cells implanted in Kunming mouse assessed as reduction in tumor weight at 100 mg/kg, po qd administered for 2 weeks and measured post-treatment; format: functional, organism-based; summary of the method: as §3
# [16] = molecular target: T4, Indoleamine 2,3-dioxygenase 2 (Homo sapiens) (UniProt Q6ZQW0); experiment: Binding affinity to human IDO2 at 200 uM by STD NMR spectrometry analysis
# T4 sequence (whole entry): T3 sequence (Q6ZQW0 whole entry)
# [17] = molecular target: T1, Tryptophan 2,3-dioxygenase; experiment: Binding affinity to human TDO at 200 uM by STD NMR spectrometry analysis
# Target sequence in this assay (P48775 whole entry, looked up): as the sequence (P48775 whole entry) above
# [18] = molecular target: T4, Indoleamine 2,3-dioxygenase 2 (Homo sapiens); experiment: Binding affinity to human IDO2 assessed as change in spectral signal at 200 uM by CPMG NMR spectrometry analysis
# Mus musculus [19] = experiment: In vivo blockade of kynurenine pathway in Kunming mouse implanted with mouse H22 cells assessed as decrease in kynurenine level in serum at 100 mg/kg, po qd for 2 weeks by HPLC analysis; format: functional, organism-based; summary of the method: as §4
# [20] = molecular target: T2, Indoleamine 2,3-dioxygenase 1; experiment: Binding affinity to heme in human IDO1 assessed as Soret band red shift from 405 nm to […] at 375 uM and pH 6.5 under normal atmospheric condition by UV-vis spectroscopy analysis
# Target sequence in this assay (P14902 whole entry, looked up): as the sequence (P14902 whole entry) above
# [21] = molecular target: T2, Indoleamine 2,3-dioxygenase 1; experiment: Inhibition of recombinant human IDO1 expressed in Escherichia coli BL21 cells assessed as reduction in conversion of L-tryptophan to N-formyl kynurenine using L-tryptophan as substrate after 30 mins by methylene blue dye based microplate reader analysis
# Target sequence in this assay (P14902 whole entry): as above
# [22] = molecular target: T2, Indoleamine 2,3-dioxygenase 1; experiment: Competitive inhibition of recombinant human IDO1 expressed in Escherichia coli BL21 cells assessed as apparent inhibition constant using varying concentration of L-tryptophan as substrate by Dixon plot analysis
# Target sequence in this assay (P14902 whole entry): as above
# [23] = molecular target: T2, Indoleamine 2,3-dioxygenase 1; experiment: Noncompetitive inhibition of recombinant human IDO1 expressed in Escherichia coli BL21 cells assessed inhibition constant using varying concentration of L-tryptophan as substrate by Dixon plot analysis; summary of the method: as §2
# Target sequence in this assay (P14902 whole entry): as above
# [24] = molecular target: T3, Indoleamine 2,3-dioxygenase 2; experiment: Noncompetitive inhibition of C-terminal His6-tagged human IDO2 (14 to 420 residues) expressed in Escherichia coli BL21 (DE3) assessed as inhibition constant using varying concentration of L-tryptophan as substrate by Dixon plot analysis; summary of the method: as §2
Compound,IC50 [1] [µM],Ki [2] [µM],Ki [3] [µM],IC50 ([4]; read-out: IC50) [µM],IC50 [6] [µM],IC50 [7] [µM],IC50 [9] [µM],other results
O=C1c2cc(F)ccc2-n2c1nc1ccc(CN3CCOCC3)cc1c2=O,0.07,0.34,,,,,,
O=C1c2cc(F)ccc2-n2c1nc1ccc(N3CCNCC3)cc1c2=O,0.29,,0.67,0.76,17.8,41.6,3.15,Ki [5]: 36.9 µM; Ki ([8]; read-out: Ki): 6.08 µM
CC(C)(C)OC(=O)N1CCN(Cc2ccc3nc4n(c(=O)c3c2)-c2ccc(F)cc2C4=O)CC1,0.07,,0.13,,,,,
CN1CCN(c2ccc3nc4n(c(=O)c3c2)-c2ccccc2C4=O)CC1,0.47,18,,2.96,48.7,82.6,6.75,Ki [5]: 48.7 µM; Ki ([8]; read-out: Ki): 7.57 µM
Cn1cc(C[C@H](N)C(=O)O)c2ccccc21 [(L)-1-METHYLTRYPTOPHAN],,,,,,,,Activity [10]: 33.6%; Activity (Mus musculus [11]): inactive; Activity [12]: inactive; Activity (H22 [13]): 15.8%; Activity [14]: Active; Activity (Homo sapiens): 15.8%; Activity (H22 [15]): Active; Activity [16]: inactive; Activity [17]: inactive; Activity [18]: inactive; Activity (Mus musculus [19]): Active
NS(=O)(=O)NCCNc1nonc1/C(=N/O)Nc1ccc(F)c(Br)c1,,,,,,,,Activity [20]: Active
NS(=O)(=O)NCCNc1nonc1C(=NO)Nc1ccc(F)c(Br)c1 [EPACADOSTAT],,,,,,10.3,,
O=C1c2cc(F)ccc2-n2c1nc1ccc(N3CCCCC3)cc1c2=O,3.7,1.56,,2.24,22.2,40.1,10.1,Ki [5]: 26.8 µM; Ki ([8]; read-out: Ki): 4.34 µM
O=C1c2cc(F)ccc2-n2c1nc1ccc(N3CCOCC3)cc1c2=O,0.5,2.36,,,20.3,79.9,6.4,IC50 [21]: Not Active; IC50 ([4]; hela): Not Active; Ki [22]: Not Active; Ki [5]: 39.1 µM; Ki [23]: Not Active; Ki [8]: Not Active
CN(C)Cc1ccc2nc3n(c(=O)c2c1)-c1ccc(F)cc1C3=O,0.06,,0.09,,,,,
O=C1c2cc(F)ccc2-n2c1nc1ccc(CN3CCNCC3)cc1c2=O,0.09,0.12,,,,,,
CN1CCN(Cc2ccc3nc4n(c(=O)c3c2)-c2ccccc2C4=O)CC1,0.18,,0.42,0.18,,,,
CN1CCN(c2ccc3nc4n(c(=O)c3c2)-c2ccc(F)cc2C4=O)CC1,0.25,,0.17,1.87,79,46.8,2.59,Ki ([23]; read-out: Ki): 6.92 µM; Ki [24]: 19.9 µM
CN(C)c1ccc2nc3n(c(=O)c2c1)-c1ccc(F)cc1C3=O,0.27,1.24,,0.59,90.9,91.3,3.82,Ki [24]: 45.3 µM; Ki ([8]; read-out: Ki): 8.82 µM
